Reference: paper PMC3276691 (Journal of Medicinal Chemistry, 2012)
One block for each molecule: values may come before it.

Key:
TLR8 [1] = experiment: Inhibition of TLR8-mediated cytokine and chemokine production in hPBMCs; type: cell-based, human; conditions: 12 h, proinflammatory cytokines (Fig. 4)
TLR7 [2] = experiment: Inhibition of TLR7-mediated cytokine and chemokine production in hPBMCs; type: cell-based; conditions: Homo sapiens, 12 h, read-out: IC50, inhibition of TLR7-induced cytokine and chemokine release
TLR7 [3] = experiment: Schild plot analysis of inhibition of TLR7-induced activation; type: cell-based, human; conditions: imidazoquinoline TLR7-specific agonist, checker-board format
TLR8 [4] = experiment: Schild plot analysis of inhibition of TLR8-induced activation; type: cell-based, human; conditions: CL075 TLR8-specific agonist, checker-board format
[5] = system: human peripheral blood mononuclear cells; experiment: IFN-α induction in human PBMCs; type: cell-based; conditions: hPBMCs, 12 h, graded concentrations
Method in brief: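 PBMCs from healthy donors, isolated by Ficoll-Hypaque gradient centrifugation and stimulated with graded concentrations of test compound for 12 h. Supernatants collected by centrifugation and diluted 1:20. IFN-α measured in triplicate by high-sensitivity human IFN-α-specific ELISA.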

Compound: CCN(CC)CCCC(C)Nc1ccnc2cc(Cl)ccc12 (stereo not drawn) [Chloroquine, chloroquine, reference compound]
Inhibition of TNF-α and IL-1β production (TLR8 [1]): feeble inhibitor

IC50 (TLR7 [2]): 50 to 300 nM
Compound: Nc1nc2ccccc2c2c1nc(CCCc1nc3c(N)nc4ccccc4c3n1Cc1ccccc1)n2Cc1ccccc1 [Compound 4a, 2,2′-(propane-1,3-diyl)bis(1-benzyl-1H-imidazo[4,5-c]quinolin-4-amine)]
Inhibition of TNF-α and IL-1β production (TLR8 [1]): potently inhibits | Schild plot slope, TLR7 inhibition (TLR7 [3]): 1.12 | Schild plot slope, TLR8 inhibition (TLR8 [4]): 0.51

Compound: CCCCc1nc2c(N)nc3ccccc3c2n1Cc1ccc(CNC(=O)CCCCCCCCCCC(=O)NCc2ccc(Cn3c(CCCC)nc4c(N)nc5ccccc5c43)cc2)cc1 [Compound 10c]
IFN-α induction [5]: most potent
